Key:
[1] = substrate: CC(=O)N(Cc1ccc(OC(F)(F)F)cc1)[C@@H]1COc2nc([N+](=O)[O-])cn2C1; assay: (§1) Ratio of Kcat to Km for Mycobacterium tuberculosis deazaflavin-dependent nitroreductase
Outline: (§2)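 Each compound was tested as a substrate of Mtb deazaflavin-dependent nitroreductase (Ddn). kcat/KM was derived from the kinetics of reduced F420 reoxidation. Assays were repeated in two independent laboratories until concordant, and values are averages of multiple measurements.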

[2] = substrate: CC(C)N(Cc1ccc(OC(F)(F)F)cc1)[C@@H]1COc2nc([N+](=O)[O-])cn2C1; assay: as §1; outline: as §2
[3] = substrate: CC(N[C@@H]1COc2nc([N+](=O)[O-])cn2C1)c1ccc(OC(F)(F)F)cc1; assay: as §1; outline: as §2
[4] = substrate: CCC(N[C@@H]1COc2nc([N+](=O)[O-])cn2C1)c1ccc(OC(F)(F)F)cc1; assay: as §1; outline: as §2
[5] = substrate: CCCC(N[C@@H]1COc2nc([N+](=O)[O-])cn2C1)c1ccc(OC(F)(F)F)cc1; assay: as §1; outline: as §2
[6] = substrate: CCCCC(N[C@@H]1COc2nc([N+](=O)[O-])cn2C1)c1ccc(OC(F)(F)F)cc1; assay: as §1; outline: as §2
[7] = substrate: CCCN(Cc1ccc(OC(F)(F)F)cc1)[C@@H]1COc2nc([N+](=O)[O-])cn2C1; assay: as §1; outline: as §2
[8] = substrate: CCNC(=O)N(Cc1ccc(OC(F)(F)F)cc1)[C@@H]1COc2nc([N+](=O)[O-])cn2C1; assay: as §1; outline: as §2
[9] = substrate: CN(Cc1ccc(OC(F)(F)F)cc1)[C@@H]1COc2nc([N+](=O)[O-])cn2C1; assay: as §1; outline: as §2
[10] = substrate: CN1CCN(c2cc(CN[C@@H]3COc4nc([N+](=O)[O-])cn4C3)ccc2OC(F)(F)F)CC1; assay: as §1; outline: as §2
[11] = substrate: CN1CCN(c2cc(OC(F)(F)F)ccc2CN[C@@H]2COc3nc([N+](=O)[O-])cn3C2)CC1; assay: as §1; outline: as §2
[12] = substrate: COC(=O)c1cc(CN[C@@H]2COc3nc([N+](=O)[O-])cn3C2)ccc1OC(F)(F)F; assay: as §1; outline: as §2
[13] = substrate: COc1cc(CN[C@@H]2COc3nc([N+](=O)[O-])cn3C2)ccc1OC(F)(F)F; assay: as §1; outline: as §2
[14] = substrate: COc1cc(CO[C@@H]2COc3nc([N+](=O)[O-])cn3C2)ccc1OC(F)(F)F; assay: as §1; outline: as §2
[15] = substrate: COc1cc(OC(F)(F)F)ccc1CN[C@@H]1COc2nc([N+](=O)[O-])cn2C1; assay: as §1; outline: as §2
[16] = substrate: NC(=O)C(N[C@@H]1COc2nc([N+](=O)[O-])cn2C1)c1ccc(OC(F)(F)F)cc1; assay: as §1; outline: as §2
[17] = substrate: O=C(c1ccc(Cl)cc1)N(Cc1ccc(OC(F)(F)F)cc1)[C@@H]1COc2nc([N+](=O)[O-])cn2C1; assay: as §1; outline: as §2
[18] = substrate: O=C(c1cccc(Cl)c1)N(Cc1ccc(OC(F)(F)F)cc1)[C@@H]1COc2nc([N+](=O)[O-])cn2C1; assay: as §1; outline: as §2
[19] = substrate: O=C(c1ccccc1)N(Cc1ccc(OC(F)(F)F)cc1)[C@@H]1COc2nc([N+](=O)[O-])cn2C1; assay: as §1; outline: as §2
[20] = substrate: O=C(c1ccccc1Cl)N(Cc1ccc(OC(F)(F)F)cc1)[C@@H]1COc2nc([N+](=O)[O-])cn2C1; assay: as §1; outline: as §2
[21] = substrate: O=CN(Cc1ccc(OC(F)(F)F)cc1)[C@@H]1COc2nc([N+](=O)[O-])cn2C1; assay: as §1; outline: as §2
[22] = substrate: O=[N+]([O-])c1cn2c(n1)OC[C@@H](NC(CCO)c1ccc(OC(F)(F)F)cc1)C2; assay: as §1; outline: as §2
[23] = substrate: O=[N+]([O-])c1cn2c(n1)OC[C@@H](NC(CO)c1ccc(OC(F)(F)F)cc1)C2; assay: as §1; outline: as §2
[24] = substrate: O=[N+]([O-])c1cn2c(n1)OC[C@@H](NC(c1ccc(OC(F)(F)F)cc1)c1ncc[nH]1)C2; assay: as §1; outline: as §2
[25] = substrate: O=[N+]([O-])c1cn2c(n1)OC[C@@H](NC(c1ccc(OC(F)(F)F)cc1)c1ncco1)C2; assay: as §1; outline: as §2
[26] = substrate: O=[N+]([O-])c1cn2c(n1)OC[C@@H](NCc1ccc(OC(F)(F)F)c(Cl)c1)C2; assay: as §1; outline: as §2
[27] = substrate: O=[N+]([O-])c1cn2c(n1)OC[C@@H](NCc1ccc(OC(F)(F)F)c(F)c1)C2; assay: as §1; outline: as §2
[28] = substrate: O=[N+]([O-])c1cn2c(n1)OC[C@@H](NCc1ccc(OC(F)(F)F)c(N3CCOCC3)c1)C2; assay: as §1; outline: as §2
[29] = substrate: O=[N+]([O-])c1cn2c(n1)OC[C@@H](NCc1ccc(OC(F)(F)F)c(O)c1)C2; assay: as §1; outline: as §2
[30] = substrate: O=[N+]([O-])c1cn2c(n1)OC[C@@H](NCc1ccc(OC(F)(F)F)c(Oc3ccccc3)c1)C2; assay: as §1; outline: as §2
[31] = substrate: O=[N+]([O-])c1cn2c(n1)OC[C@@H](NCc1ccc(OC(F)(F)F)cc1)C2; assay: as §1; outline: as §2
[32] = substrate: O=[N+]([O-])c1cn2c(n1)OC[C@@H](NCc1ccc(OC(F)(F)F)cc1Br)C2; assay: as §1; outline: as §2
[33] = substrate: O=[N+]([O-])c1cn2c(n1)OC[C@@H](NCc1ccc(OC(F)(F)F)cc1Cl)C2; assay: as §1; outline: as §2
[34] = substrate: O=[N+]([O-])c1cn2c(n1)OC[C@@H](NCc1ccc(OC(F)(F)F)cc1F)C2; assay: as §1; outline: as §2
[35] = substrate: O=[N+]([O-])c1cn2c(n1)OC[C@@H](NCc1ccc(OC(F)(F)F)cc1N1CCCCC1)C2; assay: as §1; outline: as §2
[36] = substrate: O=[N+]([O-])c1cn2c(n1)OC[C@@H](NCc1ccc(OC(F)(F)F)cc1N1CCOCC1)C2; assay: as §1; outline: as §2
[37] = substrate: O=[N+]([O-])c1cn2c(n1)OC[C@@H](NCc1ccc(OC(F)(F)F)cc1O)C2; assay: as §1; outline: as §2
[38] = substrate: O=[N+]([O-])c1cn2c(n1)OC[C@@H](NCc1ccc(OC(F)(F)F)cc1OC1CC1)C2; assay: as §1; outline: as §2
[39] = substrate: O=[N+]([O-])c1cn2c(n1)OC[C@@H](NCc1ccc(OC(F)(F)F)cc1OCC1CC1)C2; assay: as §1; outline: as §2
[40] = substrate: O=[N+]([O-])c1cn2c(n1)OC[C@@H](NCc1ccc(OC(F)(F)F)cc1OCc1ccccc1)C2; assay: as §1; outline: as §2
[41] = substrate: O=[N+]([O-])c1cn2c(n1)OC[C@@H](NCc1ccc(OC(F)(F)F)cc1Oc1ccccc1)C2; assay: as §1; outline: as §2
[42] = substrate: O=[N+]([O-])c1cn2c(n1)OC[C@@H](OCc1ccc(OC(F)(F)F)c(F)c1)C2; assay: as §1; outline: as §2
[43] = substrate: O=[N+]([O-])c1cn2c(n1)OC[C@@H](OCc1ccc(OC(F)(F)F)c(O)c1)C2; assay: as §1; outline: as §2
[44] = substrate: O=[N+]([O-])c1cn2c(n1)OC[C@@H](OCc1ccc(OC(F)(F)F)cc1)C2; assay: as §1; outline: as §2

B1: Deazaflavin-dependent nitroreductase (Mycobacterium tuberculosis), P9WP15 (protein)
chain: MPKSPPRFLNSPLSDFFIKWMSRINTWMYRRNDGEGLGGTFQKIPVALLTTTGRKTGQPRVNPLYFLRDGGRVIVAASKGGAEKNPMWYLNLKANPKVQVQIKKEVLDLTARDATDEERAEYWPQLVTMYPSYQDYQSWTDRTIPIVVCEP
kcat/Km [1]: 0.02
kcat/Km [2]: 0.04
kcat/Km [3]: 0.09
kcat/Km [4]: 0.14
kcat/Km [5]: 0.31
kcat/Km [6]: 0.4
kcat/Km [7]: 0.32
kcat/Km [8]: 0
kcat/Km [9]: 0.25
kcat/Km [10]: 0.16
kcat/Km [11]: 0.17
kcat/Km [12]: 0.17
kcat/Km [13]: 0.19
kcat/Km [14]: 0.24
kcat/Km [15]: 0.15
kcat/Km [16]: 0.12
kcat/Km [17]: 0.37
kcat/Km [18]: 0.25
kcat/Km [19]: 0.16
kcat/Km [20]: 0.13
kcat/Km [21]: 0.07
kcat/Km [22]: 0.21
kcat/Km [23]: 0.15
kcat/Km [24]: 0.17
kcat/Km [25]: 0.2
kcat/Km [26]: 0.31
kcat/Km [27]: 0.21
kcat/Km [28]: 0.1
kcat/Km [29]: 0.13
kcat/Km [30]: 0.13
kcat/Km [31]: 0.17
kcat/Km [32]: 0.25
kcat/Km [33]: 0.27
kcat/Km [34]: 0.2
kcat/Km [35]: 0.42
kcat/Km [36]: 0.19
kcat/Km [37]: 0.18
kcat/Km [38]: 0.31
kcat/Km [39]: 0.37
kcat/Km [40]: 0.31
kcat/Km [41]: 0.42
kcat/Km [42]: 0.33
kcat/Km [43]: 0.14
kcat/Km [44]: 0.15

From ChEMBL document CHEMBL1821556, “Structure-activity relationships of antitubercular nitroimidazoles. 3. Exploration of the linker and lipophilic tail of ((s)-2-nitro-6,7-dihydro-5H-imidazo[2,1-b][1,3]oxazin-6-yl)-(4-trifluoromethoxybenzyl)amine (6-amino PA-824)” (J Med Chem, 2011)
